The source of these data is paper PMC4824313 (Bioorganic & medicinal chemistry letters, 2016).

Bounds are passed on as bounds.

The target in data set [1] is rat mGlu1 (Rattus norvegicus, UniProt P23385). In words: rat mGlu1 calcium mobilization assay. The data set is classed as cell-based. Particulars: for mGlu1 pIC50 (± SEM): Calcium mobilization assay, rat mGlu1, NAM; for mGlu1 NAM activity (in words): top concentration tested 30 μM.
Data set [2] addresses rat mGlu5 (Rattus norvegicus, UniProt P31424). In words: rat mGlu5 calcium mobilization assay. The data set is classed as cell-based. (Calcium assays in cells follow changes in intracellular calcium, usually with a dye or a luminescent sensor.)
For data set [3], the system named is 68 clinically relevant targets. In words: radioligand binding assay panel of 68 clinically relevant targets. Particulars: 10 μM; significant = greater than or equal to 50% inhibition of binding. The essentials: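 Test compound was screened at a single 10 μM concentration for displacement of radioligand binding at each panel target. Inhibition of binding of at least 50% was counted as a significant response.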

Data set [4] is described as follows: Rat IV PK. The data set is classed as in vivo, male Sprague-Dawley rats. Particulars: male, Sprague-Dawley, plasma, 0.2 mg/kg. The method in brief:
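Male Sprague-Dawley rats were dosed IV with 2 animals per time point. The plasma concentration–time profile gave half-life, plasma clearance and steady-state volume of distribution.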

Data set [5] can be described thus: Rat IP PK time course study. The data set is classed as in vivo, male Sprague-Dawley rats. Particulars: rats; IP 10 mg/kg. The essentials:
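Male Sprague-Dawley rats received a single 10 mg/kg IP dose, with 2 animals per time point. Plasma was followed over time for Tmax, Cmax and AUC. Brain and plasma were taken at 15 min to give Kp and Kp,uu. Unbound brain concentration was estimated from these exposures combined with fraction unbound from equilibrium dialysis.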

Data set [6] relates to remaining six members of the mGlu family. Description: mGlu selectivity fold-shift experiments on orthosteric agonist CRC. The data set is classed as cell-based.
Data set [7] is described as follows: Mouse IP PK time course study. In kind it is in vivo, male CD-1 mice. The settings on record: mice; IP 30 mg/kg. The essentials: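 Tissue distribution was run in parallel under the same conditions, with brain and plasma taken at 30 min to give Kp and Kp,uu. Unbound brain concentration was estimated from these exposures combined with fraction unbound from equilibrium dialysis.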

The subject of data set [8] is 369 kinases. In words: kinase panel of 369 kinases. In kind it is biochemical. Particulars: 10 μM.

Usually Vd stands for the apparent volume that relates the amount in the body to the concentration in plasma or blood. Higher therefore signals extensive tissue distribution.

Sequence of rat mGlu1 (P23385 19-1199): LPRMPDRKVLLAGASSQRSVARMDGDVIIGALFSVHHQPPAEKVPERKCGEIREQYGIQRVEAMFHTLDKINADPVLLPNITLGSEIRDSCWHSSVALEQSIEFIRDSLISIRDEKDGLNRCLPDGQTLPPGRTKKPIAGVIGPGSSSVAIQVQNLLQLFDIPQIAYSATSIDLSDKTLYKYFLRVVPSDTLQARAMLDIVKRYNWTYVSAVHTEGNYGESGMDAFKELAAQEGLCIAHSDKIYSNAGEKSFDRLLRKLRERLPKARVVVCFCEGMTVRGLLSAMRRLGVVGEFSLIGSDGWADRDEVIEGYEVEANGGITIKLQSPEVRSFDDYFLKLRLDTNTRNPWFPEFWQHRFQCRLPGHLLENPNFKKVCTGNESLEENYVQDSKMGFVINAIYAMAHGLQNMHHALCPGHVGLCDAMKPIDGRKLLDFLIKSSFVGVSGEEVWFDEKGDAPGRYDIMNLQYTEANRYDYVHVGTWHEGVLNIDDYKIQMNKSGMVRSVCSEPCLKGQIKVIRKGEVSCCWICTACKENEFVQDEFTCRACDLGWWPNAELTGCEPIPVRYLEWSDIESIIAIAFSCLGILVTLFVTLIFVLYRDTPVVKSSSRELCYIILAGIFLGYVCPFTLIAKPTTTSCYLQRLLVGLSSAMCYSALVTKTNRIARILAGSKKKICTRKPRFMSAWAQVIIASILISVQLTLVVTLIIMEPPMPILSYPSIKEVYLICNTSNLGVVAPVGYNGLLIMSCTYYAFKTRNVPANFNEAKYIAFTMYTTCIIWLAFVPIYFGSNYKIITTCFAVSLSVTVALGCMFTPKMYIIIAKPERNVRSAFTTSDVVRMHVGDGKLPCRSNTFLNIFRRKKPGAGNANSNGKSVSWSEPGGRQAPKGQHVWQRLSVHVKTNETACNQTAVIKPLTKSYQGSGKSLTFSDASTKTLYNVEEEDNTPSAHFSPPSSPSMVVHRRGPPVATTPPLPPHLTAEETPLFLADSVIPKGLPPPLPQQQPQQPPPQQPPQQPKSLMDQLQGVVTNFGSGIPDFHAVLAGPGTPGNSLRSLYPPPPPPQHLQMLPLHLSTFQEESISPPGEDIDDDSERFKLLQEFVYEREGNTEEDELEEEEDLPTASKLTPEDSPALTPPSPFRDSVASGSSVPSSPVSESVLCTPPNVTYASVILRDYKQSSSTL
Sequence of rat mGlu5 (P31424 21-1203): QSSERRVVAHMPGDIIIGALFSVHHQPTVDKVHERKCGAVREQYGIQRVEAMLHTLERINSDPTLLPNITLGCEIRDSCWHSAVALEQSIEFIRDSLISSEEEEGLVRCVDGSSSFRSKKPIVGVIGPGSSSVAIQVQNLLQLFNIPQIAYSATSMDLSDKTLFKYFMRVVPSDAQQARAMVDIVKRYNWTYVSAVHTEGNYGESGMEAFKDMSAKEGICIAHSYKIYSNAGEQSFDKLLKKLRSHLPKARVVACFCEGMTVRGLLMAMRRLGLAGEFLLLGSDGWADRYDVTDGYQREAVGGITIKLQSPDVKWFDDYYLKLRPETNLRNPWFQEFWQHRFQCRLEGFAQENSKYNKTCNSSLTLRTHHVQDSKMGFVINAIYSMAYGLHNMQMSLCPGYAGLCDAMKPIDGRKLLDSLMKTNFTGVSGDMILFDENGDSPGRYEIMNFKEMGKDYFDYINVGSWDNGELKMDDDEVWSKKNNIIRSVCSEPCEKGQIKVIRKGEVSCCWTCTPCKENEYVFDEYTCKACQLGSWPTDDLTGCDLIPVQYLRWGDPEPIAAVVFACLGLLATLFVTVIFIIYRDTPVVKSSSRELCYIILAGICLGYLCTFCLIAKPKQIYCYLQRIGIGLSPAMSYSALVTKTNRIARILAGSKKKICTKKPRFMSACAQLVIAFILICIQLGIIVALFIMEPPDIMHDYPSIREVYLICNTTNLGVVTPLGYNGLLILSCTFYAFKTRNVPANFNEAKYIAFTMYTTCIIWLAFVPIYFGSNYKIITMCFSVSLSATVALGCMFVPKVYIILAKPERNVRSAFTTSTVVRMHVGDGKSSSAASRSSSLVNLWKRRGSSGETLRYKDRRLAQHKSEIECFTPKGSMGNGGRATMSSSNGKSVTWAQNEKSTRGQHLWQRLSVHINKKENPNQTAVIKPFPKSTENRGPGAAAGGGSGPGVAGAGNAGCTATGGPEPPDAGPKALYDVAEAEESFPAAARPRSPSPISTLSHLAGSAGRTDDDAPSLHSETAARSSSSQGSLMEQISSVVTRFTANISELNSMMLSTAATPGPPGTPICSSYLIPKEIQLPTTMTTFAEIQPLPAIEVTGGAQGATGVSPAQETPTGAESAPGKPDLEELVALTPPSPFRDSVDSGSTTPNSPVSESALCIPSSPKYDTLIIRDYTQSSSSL

`C[C@H](Nc1ncnc2c1nn1ccccc21)C1CC1` [Compound 12]: in data set [1], the “mGlu1 pIC50 (± SEM)” value is below 4.5.

On to `CC(C)(C)CCNc1ncnc2c1nn1ccccc21` [Compound 18], for which, in data set [2] (rat mGlu5 vs rat mGlu1), the “mGlu5 NAM potency relative to mGlu1 NAM activity” value is given as “approximately ten-fold less”. As for `CCC(C)(C)Nc1ncnc2c1nn1ccccc21` [Compound 19], the “mGlu1 NAM activity (in words)” value in data set [1] is reported as “only a weak mGlu1 NAM, inhibiting the glutamate response only at the top concentration tested”. Regarding `CC1(C)CCC(Nc2ncnc3c2nn2ccccc32)CC1` [Compound 29, N-(4,4-dimethylcyclohexyl)pyrido[1′,2′:1,5]pyrazolo[4,3-d]pyrimidin-4-amine], in data set [3], the “number of the 68 targets with no significant responses” value amounted to 62. In data set [4], this molecule registered a Vd of 3.1 L/kg. Further, the “estimated unbound brain concentration” value in data set [5] and in data set [7] was “approximately 100 nM” in each case. The “effect on the orthosteric agonist concentration-response curve (fold-shift)” value in data set [6] (10 μM, remaining six mGlus) is “no significant effects were observed”. Moreover, in data set [6] (versus remaining six mGlus), the “selectivity for the group I mGlu receptors” value is above 75 fold. Also, the “mGlu5 pIC50 (± SEM)” value in data set [2] (Calcium mobilization assay, rat mGlu5, NAM) was 6.89 ± 0.29. Moreover, the “number of kinases of 369 inhibited more than 50%” value in data set [8] is given as “eight”. For `C[C@H]1CC[C@H](Nc2nc(N)nc3c2nn2ccccc32)CC1` [Compound 41], the “mGlu1 NAM activity (in words)” value in data set [1] is listed as “weak mGlu1 NAM activity”.

In the case of `CNc1nc(N[C@H]2CC[C@H](C)CC2)c2nn3ccccc3c2n1` [Compound 42], the “mGlu1 pIC50 (± SEM)” value in data set [1] was below 4.5.

Turning to `CN(C)c1nc(N[C@H]2CC[C@H](C)CC2)c2nn3ccccc3c2n1` [Compound 43], the “mGlu1 pIC50 (± SEM)” value in data set [1] is reported as below 4.5.

With `CC(C)Nc1nc(N[C@H]2CC[C@H](C)CC2)c2nn3ccccc3c2n1` [Compound 44], the “mGlu1 pIC50 (± SEM)” value in data set [1] is given as below 4.5.
